Screening data: PubChem BioAssay, several laboratories
NPY2 pot ag = potentiators or agonists of human neuropeptide Y receptor Y2; AID 1359; activation, % at 3.6 µM; 220,000 compounds, 0.45% hits; cells expressing NPY-Y2, potentiator/agonist read-out; in the data active = activation above about 27%;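 also: cells stimulated with NPY near EC25 plus isoproterenol at EC100; 0% = vehicle plus submaximal agonist and 100% = vehicle plus saturating agonist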
Tb hexokinase = blocks Trypanosoma brucei hexokinase 1 activity; recombinant TbHK1, G6PDH-coupled NADH A340; inhibition, % at 10 µM; 220,000 compounds, 0.11% hits; AID 1430;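 active = inhibition of 50% or more in the single-dose primary screen; inactive = inhibition below 50%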
NPY Y2 blocker = NPY-Y2 (human) receptor antagonism; P49146; NPY-Y2 expressing cells, antagonist mode; inhibition, % at 2.7 µM; 140,000 compounds, 0.99% hits; AID 793; in the data active = inhibition above about 17%;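 also: 0% = vehicle with agonist challenge and 100% = reference antagonist with challenge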
m-calpain inh = blocks pig calpain II enzyme activity; 220,000 compounds, 0.37% hits; purified calpain II, fluorogenic peptide substrate, 30 min; inhibition, % at 16 µM;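 active = inhibition above about 50%, limit read from the data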
NPY-Y1 PAM-ag = potentiators or agonists of human neuropeptide Y receptor Y1; 220,000 compounds, 0.37% hits; AID 1304; NPY-Y1 expressing cells, potentiator/agonist activation; P25929; activation, % at 3.6 µM; in the data active = activation above about 33%, passing the limit was not always enough;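 also: cells stimulated with NPY at EC10 then isoproterenol at EC100; 0% = low agonist plus stimulus and 100% = saturating agonist plus stimulus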
Target sequence (P25929 whole entry, looked up): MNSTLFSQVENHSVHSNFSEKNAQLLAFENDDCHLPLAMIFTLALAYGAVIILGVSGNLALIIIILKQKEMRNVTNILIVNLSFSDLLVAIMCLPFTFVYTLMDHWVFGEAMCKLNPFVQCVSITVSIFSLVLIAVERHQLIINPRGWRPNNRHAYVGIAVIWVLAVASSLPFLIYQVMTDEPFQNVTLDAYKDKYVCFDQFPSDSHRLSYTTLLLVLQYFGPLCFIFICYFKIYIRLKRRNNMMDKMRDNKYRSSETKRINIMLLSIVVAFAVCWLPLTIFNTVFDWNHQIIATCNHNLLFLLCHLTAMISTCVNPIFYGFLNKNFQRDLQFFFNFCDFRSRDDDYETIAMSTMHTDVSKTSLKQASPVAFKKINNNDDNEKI
NPY Y1 blocker = antagonists of human neuropeptide Y receptor Y1; P25929; HEK293-CNG Y1 cells, membrane potential fluorescence; NPY at EC95, then isoproterenol; inhibition, % at 3.6 µM; 200,000 compounds, 1% hits;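 active = inhibition above the campaign mean inhibition of all tested compounds plus 3 SD, cut at about 20% in these data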;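 also: 0% = DMSO wells given NPY plus isoproterenol and 100% = isoproterenol alone without NPY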
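Material: HEK293 cells co-expressing NPY Y1 receptor and cyclic-nucleotide gated channel. Timing: compound incubation 1 h at room temperature, readout 45 min post-stimulation. Signal: fluorescence, membrane potential probe.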
NPY1 antag ctr = antagonizes human NPY-Y1, counter-screen to NPY-Y2 antagonists; cell-based NPY-Y1 antagonism counterscreen; shares compounds with NPY Y2 blocker; inhibition, % at 3.6 µM; 710 compounds, 19% hits; in the data active = inhibition above about 20%;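 also: cells challenged with NPY then isoproterenol with cAMP sensed through a CNG channel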
NPY-Y2 ant conf = confirmation of human neuropeptide Y receptor Y2 antagonists | 710 compounds, 32% hits | inhibition, % at 2.8 µM | shares compounds with NPY Y2 blocker | HEK293 NPY-Y2 CNG channel, membrane potential fluorescence;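 active = mean inhibition of triplicate wells above the hit cutoff set in the primary screen, cut at about 17% in these data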;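 also: 0% = DMSO with NPY challenge and 100% = BIIE0246 high control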
* hit, by the source's call; i = inactive; x = no result given. Compounds with a hit are over-represented: about 2.3% of the library has one in this group of screens.

SMILES	NPY2 pot ag	Tb hexokinase	NPY Y2 blocker	m-calpain inh	NPY-Y1 PAM-ag	NPY Y1 blocker	NPY1 antag ctr	NPY-Y2 ant conf
Cc1cccc(SCc2noc(C(=O)NCC3CCCO3)c2C(=O)O)c1 (configuration not stated)	-20	-6	10	-8	-37	17	x	x
COC(=O)c1[nH]nc(C(=O)OC(C)(C)C)c1-c1ccccc1	7	5	2	-1	11	-1	x	x
Cc1nc(NCCCn2ccnc2)c2ccccc2n1	1	-3	2	17	13	0	x	x
O=C(Cc1ccc([N+](=O)[O-])cc1)N1N=C(c2ccncc2)CC1(O)C(F)(F)F (configuration not stated)	0	4	x	-16	6	-5	x	x
O=C(O)c1cc2c([nH]c1=O)CCCC2	-12	-11	1	x	21	-5	x	x
CCSc1nnc(NC(=O)C2CC(=O)N(Cc3ccccc3)C2)s1 (configuration not stated)	-13	6	x	15	4	4	x	x
CCC(=O)Nc1c2c(nn1-c1ccc(OC)cc1)CS(=O)C2 (configuration not stated)	-5	-7	4	-43	-22	-3	x	x
CC1CCCC(C)N1CC(C)(C)NS(=O)(=O)c1ccc(Cl)cc1 (configuration not stated)	-1	-2	2	-18	-28	3	x	x
COc1ccc(Cc2nc(C(=O)Nc3ccccc3)cs2)cc1	-12	27	18*	2	-18	14	7	9
Cc1cccc(-c2nnc(SCc3ccc(C#N)cc3)n2Cc2ccco2)c1	-5	-1	20*	10	-3	14	9	5
CCc1ccc(S(=O)(=O)Nc2ccc(N3CCN(C)CC3)cc2)cc1	1	-3	x	4	-7	x	x	x
Clc1ccc(OCCOCCOc2cccc3cccnc23)c(Br)c1	-17	-7	18*	11	-66	1	24*	53*
CN(CC(CC(=O)Nc1nncs1)c1ccccc1)S(=O)(=O)c1ccc(Br)cc1 (configuration not stated)	-13	-14	18*	-34	-17	9	7	6
COc1ccccc1CNC(=O)CSc1ccc(C)cc1	13	0	28*	22	-20	5	0	4
C=CCn1c(SC2CCOC2=O)nc2scc(C3CC3)c2c1=O (configuration not stated)	-22	-12	45*	-23	-5	12	30*	81*
CC(C)CCOc1ccc(C2=NNC(=O)CC2)cc1	-16	5	42*	5	-53	15	20*	41*
Cc1ccc(C(=O)NC(=O)CSc2ncccc2C(=O)O)cc1	3	-1	x	3	0	6	x	x
O=C(NCc1cccc(Cl)c1)c1ccc2nc[nH]c2c1	8	4	0	2	4	-2	x	x
O=C(CSc1nnnn1-c1ccc(Cl)cc1)NC(=O)Nc1ccc2c(c1)OCCO2	-3	4	20*	-8	-5	17	15	15
CC(C)Cn1c(N)c(C(=O)NCC2CCCO2)c2nc3ccccc3nc21 (configuration not stated)	5	-11	20*	i	-16	13	16	7
CCCCNC(=O)c1onc(CSc2cc(C)ccc2C)c1C(=O)O	-20	2	21*	-14	-24	18	31*	25*
COc1ccc(N2CCc3c(C)nc4c(OC)cccc4c32)cc1	-30	-10	x	17	-52	18	x	x
C/C(=N\NC(=S)NCCc1ccccc1)c1ccc(Cl)cc1	-27	9	16	21	-39	5	x	x
CC(=O)N1CCN(c2ccccc2NC(=O)Cc2ccc(Cl)cc2)CC1	-2	2	x	-12	-5	4	x	x
c1ccc(-c2ccc(-c3cnc4n3CCCCC4)cc2)cc1	-15	3	24*	1	-31	13	9	17
SMILES	NPY2 pot ag	Tb hexokinase	NPY Y2 blocker	m-calpain inh	NPY-Y1 PAM-ag	NPY Y1 blocker	NPY1 antag ctr	NPY-Y2 ant conf
Cc1cccc(NC(=O)c2sc(Cl)nc2C)c1C	1	-1	18*	11	2	-3	-1	2
Cc1nc(-n2nnc3ccccc32)c2c3c(sc2n1)CCCC3	-36	-7	22*	-89	-23	15	11	10
Cc1cc(C)n(-c2n[nH]c(C)c2[N+](=O)[O-])n1	-12	-3	x	5	-9	-2	x	x
Nn1c(SCC(=O)Nc2cc(S(=O)(=O)N3CCOCC3)ccc2Cl)nnc1-c1cccnc1	6	-2	x	-45	-8	1	x	x
Cc1ccc(SCc2cc(-c3ccc(Cl)cc3)no2)cc1	5	6	19*	-12	-11	6	13	17
CCOC(=O)Cn1nc(-c2ccccc2)c2cnc3ccc(CC)cc3c21	6	-5	26*	-11	2	4	20	13
CC[n+]1c(/C=C(\C)Nc2ccccc2)sc2ccccc21	-1	-9	23*	11	-18	7	10	15
CCCCC(CC)C(=O)NCC(C)NC(=O)C(CC)CCCC (configuration not stated)	6	31	24*	3	1	7	17	8
CCCn1nnnc1NC(=O)COc1ccc(CC)cc1	-7	28	18*	-5	-10	6	6	4
CCOCCCNC(=O)/C(C#N)=C/c1ccc(C)o1	-2	-22	x	5	-1	10	x	x
O=C(C1CCC1)N1CCc2cc(S(=O)(=O)Nc3ccc4c(c3)OCO4)ccc21	5	-5	19*	-5	-36	6	5	7
O=C(Nc1ccccn1)c1cccs1	13	-10	2	-6	-4	-2	x	x
O=c1c2ccccc2nc(-c2ccccc2)n1CCN1CCOCC1	19	-7	-1	-21	3	0	x	x
COc1cccc(C(=O)Nc2cccc(C(C)=O)c2)c1	11	3	0	23	20	2	x	x
C/C=C(/C)C(=O)O[C@@H]1c2c(ccc3ccc(=O)oc23)O[C@@H]1C(C)(C)OC(=O)/C(C)=C\C	-7	-1	19*	0	-39	20	16	32*
COC(=O)c1cc(Cl)c(NC(=O)c2ccc(C(C)(C)C)cc2)cc1OC	-46	-5	18*	9	-70	10	16	31*
